We go through twelve molecules from ChEMBL document CHEMBL1147206, “Synthetic cinnamylphenol derivatives as cancer chemopreventive agents” (2007).

For experiment [1], the species on record is Mus musculus. Description: Inhibition of TPA-induced skin tumor in SENCAR mouse assessed as reduction of skin papilloma at 85 nmol after 20 weeks. Further details: scale not given: the % may be the effect or the level left. It is filed as functional.
Experiment [2] has as its system Raji. As to the kind of experiment: Survival of Raji cells at 32 nmol by trypan blue staining method. The class given is functional, Homo sapiens. In a few lines: (§1)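 Raji cells (EBV genome-carrying, non-producer) grown to 10⁶ cells/mL, centrifuged, resuspended in RPMI 1640 with 10% FCS, 4 mM n-butyric acid and 32 pmol TPA (20 ng/mL), plus test compound in DMSO (32, 16, 3.2 or 0.32 nmol; 1000–10 mol ratio/TPA). Incubated 37 °C, 48 h; viability counted by hemocytometer with Trypan Blue; ≥60% survival required.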

The test system of experiment [3] is Raji. As to the kind of experiment: Survival of Raji cells at 16 nmol by trypan blue staining method. It is filed as functional, Homo sapiens. In a few lines:
as §1

For experiment [4], the system named is Raji. Description: Survival of Raji cells at 3.2 nmol by trypan blue staining method. It is filed as functional, Homo sapiens. In a few lines:
as §1

Experiment [5] has as its system Raji. As to the kind of experiment: Survival of Raji cells at 0.32 nmol by trypan blue staining method. It is filed as functional, Homo sapiens. Summed up: as §1
In experiment [6] the test system is Human gammaherpesvirus 4. Description: TPA-induced EBV early antigen activation in Raji cells at 32 nmol relative to control.
In experiment [7] the test system is Human gammaherpesvirus 4. Description: TPA-induced EBV early antigen activation in Raji cells at 16 nmol relative to control.
The subject of experiment [8] is Human gammaherpesvirus 4. Description: TPA-induced EBV early antigen activation in Raji cells at 3.2 nmol relative to control.
Experiment [9] has as its system Human gammaherpesvirus 4. As to the kind of experiment: TPA-induced EBV early antigen activation in Raji cells at 0.32 nmol relative to control.
For experiment [10], the species on record is Mus musculus. As to the kind of experiment: Inhibition of TPA-induced skin tumor in SENCAR mouse assessed as reduction of skin papilloma at 85 nmol after 10 weeks. Further details: scale not given: the % may be the effect or the level left. It is filed as functional.

Turning to `COc1c(C/C=C/c2ccccc2)ccc(OCC=C(C)C)c1OCC=C(C)C`, in the experiment listed under Mus musculus [1], the Activity worked out at 30%. Further, the Survival is 70% in the experiment on Raji [2], over 80% in the experiment with Raji [3], over 80% in the experiment with Raji [4] and over 80% with Raji [5]. Also, the EBV-EA activation in the experiment with Human gammaherpesvirus 4 [6] is recorded as 0%; in the experiment on Human gammaherpesvirus 4 [7] it was 22.6%; in the experiment on Human gammaherpesvirus 4 [8] it was 64.5%; in the experiment on Human gammaherpesvirus 4 [9], 88.9%.

With `COc1cc(/C=C/Cc2ccc(OC)c(OCC=C(C)C)c2O)ccc1OCC=C(C)C`, the values for the Activity in the experiment listed under Mus musculus [1] and in the experiment filed under Mus musculus [10] were 53% and 87%, respectively. Moreover, the Survival is reported as 70% in the experiment with Raji [2], over 80% in the experiment with Raji [3], over 80% in the experiment on Raji [4] and over 80% in the experiment on Raji [5]. Moreover, the EBV-EA activation in the experiment with Human gammaherpesvirus 4 [6] stood at 0%; with Human gammaherpesvirus 4 [7] it was 27.5%; in the experiment on Human gammaherpesvirus 4 [8], 68.6%; in the experiment on Human gammaherpesvirus 4 [9], 89.1%.

For the molecule `COc1c(C/C=C/c2ccccc2)ccc(O)c1C/C=C/c1ccccc1`, the Survival with Raji [2] is given as 60%; with Raji [3], over 80%; with Raji [4], over 80%; with Raji [5], over 80%. For the same molecule, the EBV-EA activation is recorded as 12.8% in the experiment with Human gammaherpesvirus 4 [6], 41.5% in the experiment on Human gammaherpesvirus 4 [7], 68.2% in the experiment with Human gammaherpesvirus 4 [8] and 100% in the experiment with Human gammaherpesvirus 4 [9].

Consider `COc1cccc(O)c1C/C=C/c1ccccc1`, for which the Survival in the experiment on Raji [2] is given as 60%; with Raji [3] it was over 80%; in the experiment on Raji [4], over 80%; in the experiment on Raji [5], over 80%. Also, the EBV-EA activation in the experiment on Human gammaherpesvirus 4 [6] amounted to 18.3%; in the experiment with Human gammaherpesvirus 4 [7] it was 43.7%; with Human gammaherpesvirus 4 [8] it was 70.5%; in the experiment on Human gammaherpesvirus 4 [9], 100%.

Take `COc1ccc(C/C=C/c2ccccc2)c(OCC=C(C)C)c1OCC=C(C)C`: the Survival is reported as 70% in the experiment on Raji [2], over 80% in the experiment on Raji [3], over 80% with Raji [4] and over 80% with Raji [5]. Moreover, the EBV-EA activation was 0% with Human gammaherpesvirus 4 [6], 24.6% in the experiment on Human gammaherpesvirus 4 [7], 62.2% with Human gammaherpesvirus 4 [8] and 88.6% in the experiment with Human gammaherpesvirus 4 [9].

`COc1c(C/C=C/c2ccccc2)ccc(OCC=C(C)C)c1OC`: the Survival is reported as 70% in the experiment on Raji [2], over 80% with Raji [3], over 80% with Raji [4] and over 80% in the experiment on Raji [5]. Further, the EBV-EA activation in the experiment with Human gammaherpesvirus 4 [6] was determined as 0%; in the experiment with Human gammaherpesvirus 4 [7], 29.8%; in the experiment with Human gammaherpesvirus 4 [8], 68.2%; with Human gammaherpesvirus 4 [9], 91.5%.

For the molecule `COc1ccc(C/C=C/c2ccccc2)c(OCC=C(C)C)c1O`, the Survival in the experiment on Raji [2] is 70%; in the experiment with Raji [3] it was over 80%; with Raji [4] it was over 80%; in the experiment on Raji [5], over 80%. In addition, the EBV-EA activation is on record as 0% with Human gammaherpesvirus 4 [6], 27.6% in the experiment on Human gammaherpesvirus 4 [7], 64.5% in the experiment with Human gammaherpesvirus 4 [8] and 90.6% with Human gammaherpesvirus 4 [9].

In the case of `COc1cc(/C=C/C(=O)CC(=O)/C=C/c2ccc(O)c(OC)c2)ccc1O` [CURCUMIN], the Survival with Raji [2] is given as 60%; in the experiment with Raji [3], over 80%; in the experiment with Raji [4] it was over 80%; in the experiment with Raji [5], over 80%. Also, the EBV-EA activation in the experiment with Human gammaherpesvirus 4 [6] came out at 0%; with Human gammaherpesvirus 4 [7], 22.8%; in the experiment with Human gammaherpesvirus 4 [8] it was 81.7%; in the experiment on Human gammaherpesvirus 4 [9], 100%.

On to `COc1ccc(C/C=C/c2ccccc2)c(OCC=C(C)C)c1`, for which the Survival in the experiment on Raji [2] is listed as 70%; in the experiment with Raji [3], over 80%; with Raji [4], over 80%; in the experiment on Raji [5], over 80%. Moreover, the EBV-EA activation in the experiment with Human gammaherpesvirus 4 [6] came to 0%; with Human gammaherpesvirus 4 [7], 29.9%; in the experiment with Human gammaherpesvirus 4 [8] it was 67.8%; in the experiment on Human gammaherpesvirus 4 [9], 91.7%.

As for `COc1c(C/C=C/c2ccccc2)cc(C/C=C/c2ccccc2)c(OC)c1OC`, the Survival is 60% in the experiment on Raji [2], over 80% in the experiment on Raji [3], over 80% in the experiment with Raji [4] and over 80% in the experiment on Raji [5]. The EBV-EA activation was 12.6% with Human gammaherpesvirus 4 [6], 39.8% in the experiment on Human gammaherpesvirus 4 [7], 75.2% in the experiment on Human gammaherpesvirus 4 [8] and 100% in the experiment with Human gammaherpesvirus 4 [9].

`COc1cc(/C=C/Cc2ccc(OC)c(O)c2O)ccc1OC(C)=O`: the Survival in the experiment with Raji [2] is listed as 60%; in the experiment with Raji [3] it was over 80%; in the experiment with Raji [4], over 80%; in the experiment on Raji [5], over 80%. For the same molecule, the EBV-EA activation in the experiment with Human gammaherpesvirus 4 [6] is recorded as 10%; with Human gammaherpesvirus 4 [7] it was 37.6%; in the experiment on Human gammaherpesvirus 4 [8], 74.6%; with Human gammaherpesvirus 4 [9], 100%.

As for `COc1ccc(C/C=C/c2ccccc2)c(OC)c1OC`, the Survival was 60% in the experiment on Raji [2], over 80% in the experiment on Raji [3], over 80% in the experiment on Raji [4] and over 80% with Raji [5]. In addition, the EBV-EA activation in the experiment on Human gammaherpesvirus 4 [6] is recorded as 14.2%; with Human gammaherpesvirus 4 [7] it was 41.5%; in the experiment on Human gammaherpesvirus 4 [8], 76.6%; in the experiment on Human gammaherpesvirus 4 [9], 100%.
